# In ChEMBL document CHEMBL3286203, “Reactive oxygen species (ROS) inducible DNA cross-linking agents and their effect on cancer cells and normal lymphocytes” (J Med Chem, 2014):
# Active and inactive are the calls of the source. The rule behind the calls is not given here.
# Key:
# HOP-92 = assay: Cytotoxicity against human HOP92 cells after 48 hrs by SRB assay; format: functional; conditions: HOP-92, 48 h
# Procedure, shortened: (§1)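 GI50 was determined in the NCI Developmental Therapeutics Program in vitro 60-line cancer screen. Tumour lines were maintained in RPMI 1640 containing 5% FBS and 2 mM L-glutamine. Cells were inoculated at 5000–40 000 cells/well according to each line's doubling time before drug exposure.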
# NCI-H23 = assay: Cytotoxicity against human NCI-H23 cells after 48 hrs by SRB assay; format: functional; conditions: NCI-H23, 48 h
# Procedure, shortened: (§2)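 GI50 from the NCI Developmental Therapeutics Program in vitro human tumor cell screen. Cell lines were maintained in RPMI 1640 with 5% fetal bovine serum and 2 mM L-glutamine. They were seeded at 5000–40 000 cells/well, depending on each line's doubling time, then exposed to drug for 48 h at 37 °C, 5% CO2.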
# NCI-H322M = assay: Cytotoxicity against human NCI-H322M cells after 48 hrs by SRB assay; format: functional; procedure, shortened: as §2
# NCI-H460 = assay: Cytotoxicity against human NCI-H460 cells after 48 hrs by SRB assay; format: functional; conditions: NCI-H460, 48 h; procedure, shortened: as §2
# NCI-H522 = assay: Cytotoxicity against human NCI-H522 cells after 48 hrs by SRB assay; format: functional; conditions: NCI-H522, 48 h; procedure, shortened: as §2
# COLO 205 = assay: Cytotoxicity against human COLO205 cells after 48 hrs by SRB assay; format: functional; conditions: COLO 205, 48 h; procedure, shortened: as §1
# HCC 2998 = assay: Cytotoxicity against human HCC2998 cells after 48 hrs by SRB assay; format: functional; conditions: HCC 2998, 48 h; procedure, shortened: as §1
# HCT-116 = assay: Cytotoxicity against human HCT116 cells after 48 hrs by SRB assay; format: functional; conditions: HCT-116, 48 h; procedure, shortened: as §1
# HT-29 = assay: Cytotoxicity against human HT-29 cells after 48 hrs by SRB assay; format: functional; conditions: HT-29, 48 h; procedure, shortened: as §1
# KM12 = assay: Cytotoxicity against human KM12 cells after 48 hrs by SRB assay; format: functional; conditions: KM12, 48 h; procedure, shortened: as §1
# SW-620 = assay: Cytotoxicity against human SW620 cells after 48 hrs by SRB assay; format: functional; conditions: SW-620, 48 h
# Procedure, shortened: (§3)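 GI50 from the NCI-60 DTP human tumour line screen. Lines grown in RPMI 1640 with 5% fetal bovine serum and 2 mM L-glutamine, plated at 5000–40 000 cells/well according to doubling time. Incubated 48 h at 37 °C, 5% CO2.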
# SF-295 = assay: Cytotoxicity against human SF295 cells after 48 hrs by SRB assay; format: functional; conditions: SF-295, 48 h; procedure, shortened: as §2
# SF-539 = assay: Cytotoxicity against human SF539 cells after 48 hrs by SRB assay; format: functional; conditions: SF-539, 48 h; procedure, shortened: as §2
# SNB-19 = assay: Cytotoxicity against human SNB19 cells after 48 hrs by SRB assay; format: functional; conditions: SNB-19, 48 h; procedure, shortened: as §3
# LOX IMVI = assay: Cytotoxicity against human LOXIMVI cells after 48 hrs by SRB assay; format: functional; procedure, shortened: as §1
# Malme-3M = assay: Cytotoxicity against human MALME-3M cells after 48 hrs by SRB assay; format: functional; procedure, shortened: as §1
# M14 = assay: Cytotoxicity against human M14 cells after 48 hrs by SRB assay; format: functional; conditions: M14, 48 h; procedure, shortened: as §1
# MDA-MB-435 = assay: Cytotoxicity against human MDA-MB-435 cells after 48 hrs by SRB assay; format: functional; conditions: MDA-MB-435, 48 h; procedure, shortened: as §2
# SK-MEL-2 = assay: Cytotoxicity against human SK-MEL-2 cells after 48 hrs by SRB assay; format: functional; conditions: SK-MEL-2, 48 h; procedure, shortened: as §2
# SK-MEL-5 = assay: Cytotoxicity against human SK-MEL-5 cells after 48 hrs by SRB assay; format: functional; conditions: SK-MEL-5, 48 h; procedure, shortened: as §2
# [1] = Cytotoxicity against human UACC257 cells after 48 hrs by SRB assay; format: functional; conditions: UACC-257, 48 h; procedure, shortened: as §3
# [2] = Cytotoxicity against human UACC62 cells after 48 hrs by SRB assay; format: functional; conditions: UACC-62, 48 h; procedure, shortened: as §3
# [3] = Cytotoxicity against human OVCAR3 cells after 48 hrs by SRB assay; format: functional; conditions: OVCAR-3, 48 h; procedure, shortened: as §2
# [4] = Cytotoxicity against human OVCAR4 cells after 48 hrs by SRB assay; format: functional; conditions: OVCAR-4, 48 h; procedure, shortened: as §2
# [5] = Cytotoxicity against human OVCAR8 cells after 48 hrs by SRB assay; format: functional; conditions: OVCAR-8, 48 h; procedure, shortened: as §2
# [6] = Cytotoxicity against human NCI-ADR-RES cells after 48 hrs by SRB assay; format: functional; procedure, shortened: as §2
# 786-0 = assay: Cytotoxicity against human 786-0 cells after 48 hrs by SRB assay; format: functional; conditions: 786-0, 48 h; procedure, shortened: as §1
# ACHN = assay: Cytotoxicity against human ACHN cells after 48 hrs by SRB assay; format: functional; procedure, shortened: as §1
# CAKI-1 = assay: Cytotoxicity against human Caki1 cells after 48 hrs by SRB assay; format: functional; conditions: CAKI-1, 48 h; procedure, shortened: as §1
# RXF 393 = assay: Cytotoxicity against human RXF393 cells after 48 hrs by SRB assay; format: functional; conditions: RXF 393, 48 h; procedure, shortened: as §2
# SN12C = assay: Cytotoxicity against human SN12C cells after 48 hrs by SRB assay; format: functional; procedure, shortened: as §2
# [7] = Cytotoxicity against human UO31 cells after 48 hrs by SRB assay; format: functional; conditions: UO-31, 48 h; procedure, shortened: as §3
# DU-145 = assay: Cytotoxicity against human DU145 cells after 48 hrs by SRB assay; format: functional; conditions: DU-145, 48 h; procedure, shortened: as §1
# MCF7 = assay: Cytotoxicity against human MCF7 cells after 48 hrs by SRB assay; format: functional; conditions: MCF7, 48 h; procedure, shortened: as §1
# [8] = Cytotoxicity against human Hs578T cells after 48 hrs by SRB assay; format: functional; conditions: Hs-578T; procedure, shortened: as §1
# BT-549 = assay: Cytotoxicity against human BT549 cells after 48 hrs by SRB assay; format: functional; conditions: BT-549, 48 h; procedure, shortened: as §1
# T47D = assay: Cytotoxicity against human T47D cells after 48 hrs by SRB assay; format: functional; procedure, shortened: as §3
# [9] = Induction of [32P]-labeled 49-mer oligonucleotide duplex DNA 12 interstrand cross-linking (unknown origin) at purine nucleotide site using compound radiolabeled at 3' of 12a in phosphate buffer at pH 7 at 90 degC after 30 mins by PAGE
# [10] = Induction of [32P]-labeled 49-mer oligonucleotide duplex DNA 12 interstrand cross-linking (unknown origin) at purine nucleotide site using compound radiolabeled at 5' of 12b at 90 deg C after 30 mins by PAGE in presence of piperidine
# [11] = Induction of [32P]-labeled 49-mer oligonucleotide duplex DNA 12 interstrand cross-linking (unknown origin) at purine nucleotide site using compound radiolabeled at 3' of 12a at 90 deg C after 30 mins by PAGE in presence of piperidine
# HL-60(TB) = assay: Cytotoxicity against human HL-60(TB) cells after 48 hrs by SRB assay; format: functional; conditions: HL-60, 48 h; procedure, shortened: as §1
# K562 = assay: Cytotoxicity against human K562 cells after 48 hrs by SRB assay; format: functional; conditions: K562, 48 h; procedure, shortened: as §1
# RPMI-8226 = assay: Cytotoxicity against human RPMI8226 cells after 48 hrs by SRB assay; format: functional; conditions: RPMI-8226, 48 h; procedure, shortened: as §2
# SR = assay: Cytotoxicity against human SR cells after 48 hrs by SRB assay; format: functional; procedure, shortened: as §3
# A549 = assay: Cytotoxicity against human A549 cells after 48 hrs by SRB assay; format: functional; conditions: A549, 48 h; procedure, shortened: as §1
smiles,measurement,setting,value
CC1(C)OB(c2ccc(N(CCCl)CCBr)cc2)OC1(C)C,GI50,HOP-92,12.8 µM
same,GI50,NCI-H23,5.38 µM
same,GI50,NCI-H322M,32.5 µM
same,GI50,NCI-H460,0.42 µM
same,GI50,NCI-H522,11.7 µM
same,GI50,COLO 205,11.4 µM
same,GI50,HCC 2998,24 µM
same,GI50,HCT-116,13.9 µM
same,GI50,HT-29,18.8 µM
same,GI50,KM12,31.3 µM
same,GI50,SW-620,13.9 µM
same,GI50,SF-295,2.64 µM
same,GI50,SF-539,6.37 µM
same,GI50,SNB-19,10.6 µM
same,GI50,LOX IMVI,6.6 µM
same,GI50,Malme-3M,18.4 µM
same,GI50,M14,7.86 µM
same,GI50,MDA-MB-435,16.5 µM
same,GI50,SK-MEL-2,20.8 µM
same,GI50,SK-MEL-5,13.7 µM
same,GI50,[1],13.4 µM
same,GI50,[2],9.38 µM
same,GI50,[3],15 µM
same,GI50,[4],14.4 µM
same,GI50,[5],11.9 µM
same,GI50,[6],6.69 µM
same,GI50,786-0,8.95 µM
same,GI50,ACHN,3.4 µM
same,GI50,CAKI-1,3.52 µM
same,GI50,RXF 393,10.4 µM
same,GI50,SN12C,4.45 µM
same,GI50,[7],6.51 µM
same,GI50,DU-145,6.69 µM
same,GI50,MCF7,5.03 µM
same,GI50,[8],27.4 µM
same,GI50,BT-549,12.1 µM
same,GI50,T47D,12 µM
same,Activity,[9],Active
same,Activity,[10],Active
same,Activity,[11],Active
same,GI50,HL-60(TB),5.11 µM
same,GI50,K562,22.6 µM
same,GI50,RPMI-8226,19.4 µM
same,GI50,SR,0.66 µM
same,GI50,A549,4.88 µM
CC1(C)OB(c2ccc(N(CCBr)CCBr)cc2)OC1(C)C,Activity,[9],Active
same,Activity,[10],Active
same,Activity,[11],Active
CC1(C)OB(c2ccc(N(CCCl)CCOS(C)(=O)=O)cc2)OC1(C)C,GI50,HOP-92,11.5 µM
same,GI50,NCI-H23,4.7 µM
same,GI50,NCI-H322M,28.2 µM
same,GI50,NCI-H460,0.49 µM
same,GI50,NCI-H522,5.99 µM
same,GI50,COLO 205,11 µM
same,GI50,HCC 2998,14.6 µM
same,GI50,HCT-116,11.1 µM
same,GI50,HT-29,14.6 µM
same,GI50,KM12,25.8 µM
same,GI50,SW-620,11.9 µM
same,GI50,SF-295,2.99 µM
same,GI50,SF-539,4.83 µM
same,GI50,SNB-19,10.2 µM
same,GI50,LOX IMVI,4.72 µM
same,GI50,Malme-3M,14 µM
same,GI50,M14,5.68 µM
same,GI50,MDA-MB-435,15.3 µM
same,GI50,SK-MEL-2,21.5 µM
same,GI50,SK-MEL-5,12.8 µM
same,GI50,[1],13 µM
same,GI50,[2],5.83 µM
same,GI50,[3],13.4 µM
same,GI50,[4],13.9 µM
same,GI50,[5],8.2 µM
same,GI50,[6],6.52 µM
same,GI50,786-0,6.55 µM
same,GI50,ACHN,3.03 µM
same,GI50,CAKI-1,3.1 µM
same,GI50,RXF 393,5.71 µM
same,GI50,SN12C,4.4 µM
same,GI50,[7],6.18 µM
same,GI50,DU-145,4.52 µM
same,GI50,MCF7,4.44 µM
same,GI50,[8],24.1 µM
same,GI50,BT-549,12 µM
same,GI50,T47D,8.49 µM
same,Activity,[9],Active
same,Activity,[10],Active
same,Activity,[11],Active
same,GI50,HL-60(TB),3.88 µM
same,GI50,K562,19 µM
same,GI50,RPMI-8226,14.7 µM
same,GI50,SR,0.63 µM
same,GI50,A549,4.98 µM
